Assay outcomes as filed in PubChem.
Sampled rows, rich in hits. Any-hit rate of the full collection: about 3.5%.
MrgX1 antag: antagonists of human MrgX1 receptor, primary screen, HEK293 cells, Fluo-4 calcium flux; Mas-related G-protein coupled receptor member X1 (Homo sapiens), Q96LB2; B-score at 10 µM; AID 588676, 2011; BAM8-22 antagonism; active compounds read low; 310,000 tested, 1.3% active;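 active = calcium-response B-score plate-corrected more than 3 library SD below zero, starting fluorescence within 5 deviations, no agonist response on first addition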;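 note: peak minus trough fluorescence over baseline after final BAM8-22 challenge near maximal dose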
Target sequence (Q96LB2 whole entry, looked up): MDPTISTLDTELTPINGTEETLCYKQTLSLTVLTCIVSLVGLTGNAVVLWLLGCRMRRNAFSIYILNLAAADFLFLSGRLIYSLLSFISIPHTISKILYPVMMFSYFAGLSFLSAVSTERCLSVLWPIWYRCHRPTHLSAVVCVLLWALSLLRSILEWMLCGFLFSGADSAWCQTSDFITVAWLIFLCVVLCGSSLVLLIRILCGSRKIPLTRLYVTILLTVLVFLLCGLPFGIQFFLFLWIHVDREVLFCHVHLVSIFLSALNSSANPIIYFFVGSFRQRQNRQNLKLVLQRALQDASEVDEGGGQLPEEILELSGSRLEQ
RGS4 block: RGS4 inhibitors, primary screen, cell-based, HEK293 M3R inducible RGS4, calcium flux; Fluo-4 calcium flux; active compounds read high; triggered by carbachol at its EC20; AID 463165, 2010; 310,000 tested, 0.45% active; B-score at 10 µM;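 active = B-score, a plate-corrected calcium signal, over three deviations above library mean, with baseline fluorescence within five deviations of library mean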;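 note: RGS4 expression induced by doxycycline in cells with stable M3 receptor; B-score is computed from the integrated fluorescence ratio over baseline after carbachol; higher B-score means a larger calcium signal and so more RGS4 inhibition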
Target sequence (P49798 whole entry, looked up): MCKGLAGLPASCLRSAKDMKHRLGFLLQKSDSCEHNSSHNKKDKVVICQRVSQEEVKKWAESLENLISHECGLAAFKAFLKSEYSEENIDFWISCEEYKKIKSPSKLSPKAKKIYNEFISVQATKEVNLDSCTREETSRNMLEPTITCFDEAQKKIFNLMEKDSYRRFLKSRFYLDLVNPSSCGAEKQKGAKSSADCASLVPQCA
RGS4 act: RGS4 potentiators or activators, primary screen, cell-based, HEK293 M3R inducible RGS4, calcium flux; 310,000 tested, 0.92% active; AID 463111, 2010; carbachol calcium flux Fluo4; active compounds read low; B-score at 10 µM;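 active = B-score of the integrated calcium signal more than 4 SD below the library mean, with starting fluorescence not abnormally high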;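 note: negative B-score means reduced calcium response which marks RGS4 activation or potentiation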
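Reagent: ECmax carbachol challenge; Test system: M3R-expressing HEK293 line, RGS4 induced by doxycycline; Schedule: overnight RGS4 induction, 30 min dye load 37 °C, 20 min compound RT; Detection: calcium dye Fluo4 fluorescence; Read-out: Agonist-evoked peak-minus-minimum fluorescence over baseline, integrated ratio, B score.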
MrgX1 allo act: positive allosteric modulators of MrgX1, primary screen, HEK293 cells, Fluo-4 calcium flux; Mas-related G-protein coupled receptor member X1 (Homo sapiens), Q96LB2; 310,000 tested, 0.63% active; FDSS; active compounds read high; AID 588675, 2011; B-score at 10 µM;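 active = plate-corrected calcium response at least 3 library SD above typical, normal starting fluorescence, not activating the receptor alone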;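 note: compound read alongside a low EC10 to EC30 dose of BAM8-22 agonist; peak minus trough fluorescence over baseline measured at the second addition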
MrgX1 agonist: agonists of human MrgX1 receptor, primary screen, HEK293 cells, Fluo-4 calcium flux; Mas-related G-protein coupled receptor member X1 (Homo sapiens), Q96LB2; Fluo-4 calcium fluorescence, agonist mode; active compounds read high; B-score at 10 µM; 310,000 tested, 0.44% active; AID 588627, 2011;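 active = calcium response B-score plate-corrected fluorescence ratio at least 3 library SD, with starting fluorescence B-score inside 5 SD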
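Material – MrgX1-expressing HEK293 cells · Input – 15,000 cells seeded per well · Dosing – compound as first of three additions · Times – overnight seeding, then 1 h dark dye loading · Measured by – kinetic Fluo-4 NW fluorescence of intracellular calcium · Read-out – B-scored fluorescence response ratio · Benchmarks – positive and negative control wells on each plate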
MrgX1 ag confirm: MrgX1 receptor agonists, duplicate retest, confirmation, HEK293 cells, Fluo-4 calcium flux | shares compounds with MrgX1 agonist | Fluo-4 calcium fluorescence, FDSS | activation, % at 10 µM | 600 tested, 78% active | AID 602412, 2012;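 active = calcium signal rise, corrected for plate position, at least 3 library SD high, with starting brightness within 5 such deviations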
HEK293 Ca flux: nonspecific calcium signal in parental HEK293, confirmation, counter-screen for MrgX1 antagonist project, parental HEK293 cells, Fluo-4 calcium flux. shares compounds with MrgX1 antag. Fluo-4 calcium fluorescence, FDSS. fluorescence ratio F(max-min)/F0 at 10 µM. 4,000 tested, 2% active. AID 624111, 2012;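 active = duplicate-averaged calcium fluorescence ratio at least three times the standard deviation of buffer wells, a nonspecific response in parental cells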
HEK293 Ca counter: calcium response in parental HEK293 cells, primary screen, counter-screen for MrgX1 allosteric activator project, cell-based, Fluo-4 calcium flux, duplicate; shares compounds with MrgX1 antag; Fluo-4 fluorescence ratio; active compounds read high; fluorescence ratio F(max-min)/F0 at 10 µM; 4,000 tested, 0.4% active; AID 624114, 2012;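 active = calcium fluorescence ratio, averaged over duplicates, at least 3 SD of the buffer-well ratio, meaning a nonspecific response in receptor-free cells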;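 note: untransfected parental HEK293 lacking MrgX1 used as counterscreen for MrgX1 allosteric activators; fluorescence change taken during the second addition on a kinetic imager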
HEK293 Ca cntr2: calcium response in parental HEK293 cells, primary screen, counter-screen for MrgX1 agonist project, cell-based, Fluo-4 calcium flux, duplicate, agonist mode; shares compounds with MrgX1 antag; Fluo-4 calcium fluorescence (FDSS); active compounds read high; fluorescence ratio F(max-min)/F0 at 10 µM; 4,000 tested, 8.7% active;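 active = calcium fluorescence ratio at least three times the spread of buffer wells, meaning a non-specific response in parental cells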
An asterisk follows results filed as active; i = inactive; · = no result shown.

SMILES | MrgX1 antag | RGS4 block | RGS4 act | MrgX1 allo act | MrgX1 agonist | MrgX1 ag confirm | HEK293 Ca flux | HEK293 Ca counter | HEK293 Ca cntr2
CC12CCC(C(=O)Nc3nccs3)(OC1=O)C2(C)C (stereo not drawn) | i | i | i | i | i | · | · | · | ·
CCOC(=O)Cc1csc(NC(=O)c2ccc(Cl)s2)n1 | i | i | i | i | 31* | 112%* | i | i | i
c1ccc2c(c1)CNc1ccccc1C2 | i | i | i | i | 30* | 224%* | i | i | i
Cc1cc(Cn2nc(-c3ccccc3)cc2C(=O)NCC2CC2)on1 | i | i | i | i | i | · | · | · | ·
CCS(=O)(=O)c1nnnn1-c1ccccc1S(C)(=O)=O | i | i | i | i | 27* | 105%* | i | i | i
CCN(CC)CCSc1nc(O)c(-c2ccccc2)c(=O)n1-c1ccccc1 | i | i | i | i | i | · | · | · | ·
CCOC(=O)c1cnc2c(OC)cccc2c1N1CC(C)CC(C)C1 (stereo not drawn) | i | i | i | i | 28* | i | i | i | i
Cc1ccc(N/C(N)=N/c2nc(C)cc(C)n2)cc1 | i | i | i | i | 124* | 432%* | i | i | 97*
COc1ccc(NC(=O)CCC(=O)NCc2ccco2)c([N+](=O)[O-])c1 | i | i | i | i | i | · | · | · | ·
COc1ccc(C(=O)c2no[n+]([O-])c2C(=O)c2ccc(OC)cc2)cc1 | i | i | i | i | 67* | 186%* | i | i | 57*
COc1ccc(/C=C2\OC(=S)N(C)C2=O)cc1 | i | i | i | i | i | · | · | · | ·
CCc1nc2ccccc2n1Cc1ccc(OC)c(OC)c1 | i | i | i | i | 41* | i | i | i | i
CCCn1c(NCc2ccccn2)nc2ccccc21 | i | i | i | i | i | · | · | · | ·
O=C(Nc1ccnn1C1CCN(Cc2cc3ccccc3[nH]2)CC1)C1CCOC1 (stereo not drawn) | i | i | i | i | 29* | 339%* | i | i | 73*
O=C(NCc1ccncc1)c1ccc(Br)cc1 | i | i | i | i | i | · | · | · | ·
CCSc1nc2c(c(=O)n(C)c(=O)n2C)n1Cc1ccc(Cl)cc1 | i | i | i | i | i | · | · | · | ·
Cc1cccn2c(=O)nc(SCC(=O)c3ccccc3)nc12 | i | i | i | i | i | · | · | · | ·
Cn1c(=O)c(C(=O)NNC(=O)c2ccccc2F)c(O)c2ccccc21 | i | i | i | i | 65* | 405%* | i | i | 71*
Cc1ccc(-c2n[nH]c(=O)c3ccccc23)cc1S(=O)(=O)Nc1ccccc1 | i | i | i | i | 30* | 206%* | i | i | 45*
CCCCNC(=O)c1onc(CS(=O)(=O)c2ccccn2)c1C(=O)NCCCC | i | · | · | i | i | · | · | · | ·
COc1ccccc1CNc1ncccn1 | i | i | i | i | i | · | · | · | ·
